Test results from ChEMBL document CHEMBL3856229, “Hybrid Antibiotic Overcomes Resistance in P. aeruginosa by Enhancing Outer Membrane Penetration and Reducing Efflux” (J Med Chem, 2016).
Active and inactive are the calls of the source. No cut-off for these calls is given here.

Columns and labels:
Pseudomonas aeruginosa [1] = experiment: Antibacterial activity against multidrug/extremely drug-resistant Pseudomonas aeruginosa isolate PA264-104354 in presence of <= 4 ug/ml of moxifloxacin (reference value: 4 ug/ml); assay type: functional
Pseudomonas aeruginosa [2] = experiment: Antibacterial activity against multidrug-resistant/tobramycin-susceptible Pseudomonas aeruginosa isolate 86053; assay type: functional
Pseudomonas aeruginosa [3] = experiment: Potentiation of moxifloxacin induced antibacterial activity against multidrug/extremely drug-resistant Pseudomonas aeruginosa isolate PA259-96918 assessed as moxifloxacin MIC at <= […] ug/ml (reference value: […] ug/ml); assay type: functional
Pseudomonas aeruginosa [4] = experiment: Antibacterial activity against multidrug-resistant/tobramycin-susceptible Pseudomonas aeruginosa isolate 86052; assay type: functional
Pseudomonas aeruginosa [5] = experiment: Potentiation of ciprofloxacin induced antibacterial activity against pandrug-resistant Pseudomonas aeruginosa isolate 91433 assessed as ciprofloxacin MIC at <= […] ug/ml (reference value: 4 to 8 ug/ml); assay type: functional
Pseudomonas aeruginosa [6] = experiment: Antimicrobial activity against Pseudomonas aeruginosa PAO1 assessed as outer membrane damage at 8 ug/ml after 3 to 4 hrs by uranyl acetate staining based transmission electron microscopy; assay type: functional
Summary of the method: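 PAO1 in Mueller-Hinton broth was exposed to 8 µg/mL at 37 °C (3 h in the legend, 4 h in the text). Untreated cells were the reference. Morphology was imaged by transmission electron microscopy at 75 kV.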

Staphylococcus aureus = experiment: Antibacterial activity against methicillin-resistant Staphylococcus aureus ATCC 33592 after 24 hrs by microtitre broth dilution method; assay type: functional; details: ATCC 33592, 24 h
Pseudomonas aeruginosa [7] = experiment: Antibacterial activity against multidrug/extremely drug-resistant Pseudomonas aeruginosa isolate PA264-104354 in presence of <= 4 ug/ml of ciprofloxacin (reference value: 4 ug/ml); assay type: functional
Streptococcus pneumoniae = experiment: Antibacterial activity against Streptococcus pneumoniae ATCC 49619 after 24 hrs by microtitre broth dilution method; assay type: functional; details: ATCC 49619, 24 h
Pseudomonas aeruginosa [8] = experiment: Antibacterial activity against Pseudomonas aeruginosa PAO1 assessed as fractional inhibitory concentration index after 18 hrs in presence of rifampicin by checkerboard method; assay type: functional
Summary of the method: (§1)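 Checkerboard combinations of the hybrid with each partner antibiotic were tested against P. aeruginosa PAO1. Interaction is expressed as the fractional inhibitory concentration (FIC) index: ≤0.5 means synergy, 1–2 no interaction, ≥4 antagonism.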

Pseudomonas aeruginosa [9] = experiment: Antibacterial activity against Pseudomonas aeruginosa PAO1 assessed as fractional inhibitory concentration index after 18 hrs in presence of ceftazidime by checkerboard method; assay type: functional; summary of the method: as §1
Pseudomonas aeruginosa [10] = experiment: Antibacterial activity against Pseudomonas aeruginosa ATCC 27853 after 24 hrs by microtitre broth dilution method; assay type: functional; details: ATCC 27853, 24 h
Pseudomonas aeruginosa [11] = experiment: Antibacterial activity against multidrug-resistant/tobramycin-susceptible Pseudomonas aeruginosa isolate 86079; assay type: functional
Pseudomonas aeruginosa [12] = experiment: Antibacterial activity against multidrug/extremely drug-resistant Pseudomonas aeruginosa isolate PA262-101856 in presence of <= 4 ug/ml of moxifloxacin (reference value: 4 ug/ml); assay type: functional
Acinetobacter baumannii [13] = experiment: Antibacterial activity against fluoroquinolone resistant Acinetobacter baumannii isolate ABO27; assay type: functional
Acinetobacter baumannii [14] = experiment: Antibacterial activity against fluoroquinolone resistant Acinetobacter baumannii isolate ABO30; assay type: functional
Pseudomonas aeruginosa [15] = experiment: Antibacterial activity against Pseudomonas aeruginosa PAO1 assessed as outer membrane permeabilization by measuring increase in 1-N-phenylnaphthylamine measured […] for 4.5 mins by fluorescence assay; assay type: functional
Summary of the method: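 PAO1 cells received NPN, then the test agent at 50, 32, 16 or 8 µg/mL, added at 120 s. Colistin at 5 µg/mL was the positive control. Uptake was followed as NPN fluorescence. The assay was run in triplicate, and each point is the mean of three determinations ± SEM.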

Pseudomonas aeruginosa [16] = experiment: Antibacterial activity against Pseudomonas aeruginosa PAO1 assessed as fractional inhibitory concentration index after 18 hrs in presence of meropenem by checkerboard method; assay type: functional; summary of the method: as §1
Escherichia coli [17] = experiment: Antibacterial activity against fluoroquinolone resistant Escherichia coli isolate 95882 harboring beta-lactamase KPC-3/TEM-1; assay type: functional
Pseudomonas aeruginosa [18] = experiment: Antibacterial activity against Pseudomonas aeruginosa PAO1 assessed as fractional inhibitory concentration index after 18 hrs in presence of novobiocin by checkerboard method; assay type: functional; summary of the method: as §1
[19] = Hemolytic activity in human erythrocytes at 1000 microg/ml after 30 mins by spectrometry; assay type: ADME, cell-based, Erythrocyte; details: read-out: Activity
Pseudomonas aeruginosa [20] = experiment: Antibacterial activity against extremely drug-resistant Pseudomonas aeruginosa isolate 104354 infected in Galleria mellonella assessed as larvae survival at 75 mg/kg administered as single dose measured after 96 hrs; assay type: functional; details: isolate 104354, 96 h
Summary of the method: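 Galleria mellonella larvae were infected with 10^6 CFU of XDR P. aeruginosa #104354, resistant to all antipseudomonal classes except colistin. A single injected drug dose was given 2 h post-infection: 50 mg/kg with survival read at 24 h, or 75 mg/kg with survival read at 96 h. Controls were infected untreated larvae and PBS-injected larvae. Two independent experiments of 15 larvae each (n = 30).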

Pseudomonas aeruginosa [21] = experiment: Antimicrobial activity against Pseudomonas aeruginosa PAO200; assay type: functional
Summary of the method: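 MIC (µg/mL) determined in PAO200, a PAO1-derived MexAB-OprM deletion strain used to assess efflux effects.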

Pseudomonas aeruginosa [22] = experiment: Potentiation of moxifloxacin induced antibacterial activity against multidrug/extremely drug-resistant Pseudomonas aeruginosa isolate PA262-101856 assessed as moxifloxacin MIC at <= […] ug/ml (reference value: […] to […] ug/ml); assay type: functional
Pseudomonas aeruginosa [23] = experiment: Antibacterial activity against multidrug-resistant/tobramycin-susceptible Pseudomonas aeruginosa isolate 79199; assay type: functional
Pseudomonas aeruginosa [24] = experiment: Potentiation of moxifloxacin induced antibacterial activity against pandrug-resistant Pseudomonas aeruginosa isolate 91433 assessed as moxifloxacin MIC at <= […] ug/ml (reference value: 8 to […] ug/ml); assay type: functional
Pseudomonas aeruginosa [25] = experiment: Antibacterial activity against Pseudomonas aeruginosa PAO1 assessed as fractional inhibitory concentration index after 18 hrs in presence of minocycline by checkerboard method; assay type: functional; summary of the method: as §1
Pseudomonas aeruginosa [26] = experiment: Bactericidal activity against Pseudomonas aeruginosa PAO1 at 2 times MIC up to 24 hrs by time-kill kinetic study; assay type: functional
Summary of the method: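 PAO1 was grown in MH broth with varying concentrations of the test agent; colistin at its MIC served as comparator. Viable counts (CFU) were followed up to 24 h. There were three independent experiments, and each point is the mean of three determinations ± SEM.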

[27] = system: Staphylococcus epidermidis; experiment: Antibacterial activity against methicillin-susceptible Staphylococcus epidermidis isolate CANWARD-2008 81388 after 24 hrs by microtitre broth dilution method; assay type: functional; details: isolate CANWARD-2008 81388, 24 h
Escherichia coli [28] = experiment: Antibacterial activity against fluoroquinolone resistant Escherichia coli isolate 92756 harboring beta-lactamase CTX-M-14/TEM-1; assay type: functional
[29] = Selectivity ratio of MIC for Pseudomonas aeruginosa PAO1 to MIC for Pseudomonas aeruginosa PAO750; assay type: functional
Summary of the method: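 MICs were measured in PAO1 and in PAO750. PAO750 is a PAO1 derivative lacking the MexAB-OprM, MexCD-OprJ, MexEF-OprN, MexJK and MexXY efflux pumps and the outer membrane protein OpmH.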

Escherichia coli [30] = experiment: Antibacterial activity against fluoroquinolone resistant Escherichia coli isolate ECMH01 harboring beta-lactamase NDM-1; assay type: functional
Escherichia coli [31] = experiment: Antibacterial activity against Escherichia coli ATCC 25922 after 24 hrs by microtitre broth dilution method; assay type: functional; details: ATCC 25922, 24 h

## COc1c(N2C[C@@H]3CCCN(CCCCCCCCCCCCO[C@@H]4[C@@H](O[C@H]5O[C@H](CO)[C@@H](O)[C@H](N)[C@H]5O)[C@H](N)C[C@H](N)[C@H]4O[C@H]4O[C@H](CN)[C@@H](O)C[C@H]4N)[C@@H]3C2)c(F)cc2c(=O)c(C(=O)O)cn(C3CC3)c12.Cl.Cl.Cl.Cl.Cl
Pseudomonas aeruginosa [1]
  MIC: < 1 µg/mL
Pseudomonas aeruginosa [2]
  MIC: 4 µg/mL
Pseudomonas aeruginosa [3]
  MIC: < 1 µg/mL
Pseudomonas aeruginosa [4]
  MIC: 2 µg/mL
Pseudomonas aeruginosa [5]
  MIC: 0.25 µg/mL
Pseudomonas aeruginosa [6]
  Activity: Active
Staphylococcus aureus
  MIC: 1 µg/mL
Pseudomonas aeruginosa [7]
  MIC: < 0.5 µg/mL
Streptococcus pneumoniae
  MIC: 1 µg/mL
Pseudomonas aeruginosa [8]
  fractional inhibitory concentration index (FICI): 0.15
Pseudomonas aeruginosa [9]
  fractional inhibitory concentration index (FICI): 0.37
Pseudomonas aeruginosa [10]
  MIC: 4 µg/mL
Pseudomonas aeruginosa [11]
  MIC: 4 µg/mL
Pseudomonas aeruginosa [12]
  MIC: < 1 µg/mL
Acinetobacter baumannii [13]
  MIC: 8 to 64 µg/mL
Acinetobacter baumannii [14]
  MIC: 8 to 64 µg/mL
Pseudomonas aeruginosa [15]
  Activity: Dose-dependent effect
Pseudomonas aeruginosa [16]
  fractional inhibitory concentration index (FICI): 2
Escherichia coli [17]
  MIC: ≥ 64 µg/mL
Pseudomonas aeruginosa [18]
  fractional inhibitory concentration index (FICI): 0.12
[19]
  hemolysis at 0.5 h, 1000 microg/ml: < 2.5%
Pseudomonas aeruginosa [20]
  survival at 75 mg/kg: 20%
Pseudomonas aeruginosa [21]
  MIC: 4 µg/mL
Pseudomonas aeruginosa [22]
  MIC: 2 µg/mL
Pseudomonas aeruginosa [23]
  MIC: 8 µg/mL
Pseudomonas aeruginosa [24]
  MIC: 0.12 µg/mL
Pseudomonas aeruginosa [25]
  fractional inhibitory concentration index (FICI): 0.15
Pseudomonas aeruginosa [26]
  Activity: Active
[27]
  MIC: 2 µg/mL
Escherichia coli [28]
  MIC: ≥ 64 µg/mL
[29]
  Selectivity ratio: 8
Escherichia coli [30]
  MIC: ≥ 64 µg/mL
Escherichia coli [31]
  MIC: 0.5 µg/mL
